Reference: ChEMBL document CHEMBL4020842, “Discovery of N1-(4-((7-Cyclopentyl-6-(dimethylcarbamoyl)-7 H-pyrrolo[2,3- d]pyrimidin-2-yl)amino)phenyl)- N8-hydroxyoctanediamide as a Novel Inhibitor Targeting Cyclin-dependent Kinase 4/9 (CDK4/9) and Histone Deacetlyase1 (HDAC1) against Malignant Cancer” (J Med Chem, 2018)
≈ marks a conversion by molar mass, not a printed value. Calls of active or inactive are those of the source. The rule behind the calls is not given here.

Assays:
A549 [1] = experiment: Induction of apoptosis in human A549 cells assessed as early apoptotic cells at 5 uM after 48 hrs by annexin V-FITC/propidium iodide staining based flow cytometry (reference value: 0.41%); assay type: functional
A549 [2] = experiment: Induction of apoptosis in human A549 cells assessed as necrotic cells at 1 uM after 48 hrs by annexin V-FITC/propidium iodide staining based flow cytometry (reference value: […]%); assay type: functional
A549 [3] = experiment: Induction of apoptosis in human A549 cells assessed as late apoptotic cells at 1 uM after 48 hrs by annexin V-FITC/propidium iodide staining based flow cytometry (reference value: 0.88%); assay type: functional
A549 [4] = experiment: Induction of apoptosis in human A549 cells assessed as necrotic cells at 10 uM after 48 hrs by annexin V-FITC/propidium iodide staining based flow cytometry (reference value: […]%); assay type: functional
NCI-H460 [5] = experiment: Induction of apoptosis in human NCI-H460 cells assessed as live cells at 5 uM after 48 hrs by annexin V-FITC/propidium iodide staining based flow cytometry (reference value: 97.3%); assay type: functional
NCI-H460 [6] = experiment: Induction of apoptosis in human NCI-H460 cells assessed as necrotic cells at 1 uM after 48 hrs by annexin V-FITC/propidium iodide staining based flow cytometry (reference value: 1.34%); assay type: functional
NCI-H460 [7] = experiment: Induction of apoptosis in human NCI-H460 cells assessed as necrotic cells at 10 uM after 48 hrs by annexin V-FITC/propidium iodide staining based flow cytometry (reference value: 1.34%); assay type: functional
T47D [8] = experiment: Induction of apoptosis in human T47D cells assessed as live cells at 10 uM after 48 hrs by annexin V-FITC/propidium iodide staining based flow cytometry (reference value: 85.3%); assay type: functional
MDA-MB-231 [9] = experiment: Induction of apoptosis in human MDA-MB-231 cells assessed as necrotic cells at 10 uM after 48 hrs by annexin V-FITC/propidium iodide staining based flow cytometry (reference value: […]); assay type: functional
Hep 3B2 [10] = experiment: Cell cycle arrest in human Hep3B cells assessed as accumulation at G0/G1 phase at 625 nM after 24 hrs by propidium iodide staining based flow cytometry; assay type: functional
Summary of the method: (§1)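 Cells were exposed for 24 h to a range of concentrations (625 nM, 2.5 and 10 µM), with DMSO vehicle as control. They were then stained with propidium iodide and analysed by flow cytometry to obtain the percentages of cells in G0/G1, S and G2 phases.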

NCI-H460 [11] = experiment: Cell cycle arrest in human NCI-H460 cells assessed as accumulation at G0/G1 phase at 625 nM after 24 hrs by propidium iodide staining based flow cytometry; assay type: functional; summary of the method: as §1
T47D [12] = experiment: Cell cycle arrest in human T47D cells assessed as accumulation at G0/G1 phase at 625 nM after 24 hrs by propidium iodide staining based flow cytometry; assay type: functional; summary of the method: as §1
T47D [13] = experiment: Cell cycle arrest in human T47D cells assessed as accumulation at G2 phase at 2.5 to 10 uM after 24 hrs by propidium iodide staining based flow cytometry; assay type: functional; summary of the method: as §1
MDA-MB-231 [14] = experiment: Cell cycle arrest in human MDA-MB-231 cells assessed as decrease in S-phase at 625 nM after 24 hrs by propidium iodide staining based flow cytometry; assay type: functional; summary of the method: as §1
HepG2 [15] = experiment: Cell cycle arrest in human HepG2 cells assessed as accumulation at G2 phase at 2.5 to 10 uM after 24 hrs by propidium iodide staining based flow cytometry; assay type: functional; summary of the method: as §1
[16] = molecular target: Serine/threonine-protein kinase TAO2 (Homo sapiens, UniProt Q9UL54); experiment: Inhibition of recombinant human N-terminal His6-tagged TAO2 expressed in sf21 cells
NCI-H460 [17] = experiment: Cytotoxicity against human NCI-H460 cells assessed as reduction in cell viability after 72 hrs by CCK8 assay; assay type: functional, cell-based; settings: NCI-H460, 72 h
Histone deacetylase 1 [18] = molecular target: T1, Histone deacetylase 1 (Homo sapiens, UniProt Q13547); experiment: Inhibition of HDAC1 (unknown origin)
HepG2 [19] = experiment: Induction of apoptosis in human HepG2 cells assessed as early apoptotic cells at 1 uM after 48 hrs by annexin V-FITC/propidium iodide staining based flow cytometry (reference value: 0.3%); assay type: functional
HepG2 [20] = experiment: Induction of apoptosis in human HepG2 cells assessed as early apoptotic cells at 5 uM after 48 hrs by annexin V-FITC/propidium iodide staining based flow cytometry (reference value: 0.3%); assay type: functional
Hep 3B2 [21] = experiment: Induction of apoptosis in human Hep3B cells assessed as necrotic cells at 10 uM after 48 hrs by annexin V-FITC/propidium iodide staining based flow cytometry (reference value: 4.97%); assay type: functional
Hep 3B2 [22] = experiment: Induction of apoptosis in human Hep3B cells assessed as early apoptotic cells at 1 uM after 48 hrs by annexin V-FITC/propidium iodide staining based flow cytometry (reference value: 1.91%); assay type: functional
A549 [23] = experiment: Induction of apoptosis in human A549 cells after 48 hrs by annexin V-FITC/propidium iodide staining based flow cytometry; assay type: functional, cell-based
HepG2 [24] = experiment: Downregulation of CDK4 protein expression in human HepG2 cells after 48 hrs by Western blot method; assay type: functional, cell-based
MDA-MB-231 [25] = experiment: Downregulation of Cyclin-D1 protein expression in human MDA-MB-231 cells after 48 hrs by Western blot method; assay type: functional, cell-based
Summary of the method: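 Treated cells were lysed and CDK4 and cyclin D1 protein levels were assessed by Western blot.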

Histone deacetylase 1 [26] = molecular target: T1, Histone deacetylase 1; experiment: Inhibition of HDAC1 in human T47D cells assessed as increase in acetylated-histone H3 level at 1 to 5 uM after 48 hrs by Western blot method; assay type: cell-based
A549 [27] = experiment: Induction of apoptosis in human A549 cells assessed as caspase-3 cleavage after 48 hrs by Western blot method; assay type: functional, cell-based
Summary of the method: (§2)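 Cells were treated with or without compound and control for 48 h, then lysed. Bcl-2 and cleaved caspase 3 were assessed by Western blot.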

HepG2 [28] = experiment: Induction of apoptosis in human HepG2 cells assessed as caspase-3 cleavage after 48 hrs by Western blot method; assay type: functional, cell-based; summary of the method: as §2
[29] = Aqueous solubility in pH 7.4 PBS buffer at 1 mg sonicated for 24 hrs and incubated under unstirred condition for 24 hrs by HPLC method; assay type: physicochemical
[30] = MRT (0 to infinity) in Sprague-Dawley rat at 20 mg/kg, iv administered as single dose by HPLC analysis; assay type: ADME, organism-based; settings: in vivo
[31] = AUC (0 to infinity) in Sprague-Dawley rat at 20 mg/kg, ip administered as single dose by HPLC analysis; assay type: ADME, organism-based; set-up: dose 20 mg/kg, time infinity, route intraperitoneal; settings: in vivo
[32] = MRT (0 to infinity) in Sprague-Dawley rat at 20 mg/kg, ip administered as single dose by HPLC analysis; assay type: ADME, organism-based; settings: in vivo
Rattus norvegicus = experiment: Apparent volume of distribution at steady state in Sprague-Dawley rat at 20 mg/kg, ip administered as single dose by HPLC analysis; assay type: ADME, organism-based; settings: in vivo
Mus musculus = experiment: Toxicity in Balb/c mouse assessed as weight loss at 45 to 130 mg/kg, ip for 16 consecutive days; assay type: organism-based; settings: in vivo
4T1 = experiment: Antitumor activity against mouse Fluc-labeled 4T1 cells implanted in Balb/c mouse assessed as tumor growth inhibition at 90 mg/kg, ip administered daily for 18 days measured after 8 to 25 days by bioluminescence assay relative to control; assay type: functional; settings: 4T1, ip, read-out: TGI
Summary of the method: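 Luciferase (Fluc) reporter introduced into 4T1 cells by lentiviral transduction. Cells implanted orthotopically into mammary fat pads of female BALB/c mice aged 6–8 weeks. Once tumours averaged 100 mm3, dosing was daily by IP injection. Bioluminescence imaging was done at days 8 and 25 to reflect viable tumour cell number. Tumour weight was recorded at study end.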

T1 sequence (Q13547 whole entry): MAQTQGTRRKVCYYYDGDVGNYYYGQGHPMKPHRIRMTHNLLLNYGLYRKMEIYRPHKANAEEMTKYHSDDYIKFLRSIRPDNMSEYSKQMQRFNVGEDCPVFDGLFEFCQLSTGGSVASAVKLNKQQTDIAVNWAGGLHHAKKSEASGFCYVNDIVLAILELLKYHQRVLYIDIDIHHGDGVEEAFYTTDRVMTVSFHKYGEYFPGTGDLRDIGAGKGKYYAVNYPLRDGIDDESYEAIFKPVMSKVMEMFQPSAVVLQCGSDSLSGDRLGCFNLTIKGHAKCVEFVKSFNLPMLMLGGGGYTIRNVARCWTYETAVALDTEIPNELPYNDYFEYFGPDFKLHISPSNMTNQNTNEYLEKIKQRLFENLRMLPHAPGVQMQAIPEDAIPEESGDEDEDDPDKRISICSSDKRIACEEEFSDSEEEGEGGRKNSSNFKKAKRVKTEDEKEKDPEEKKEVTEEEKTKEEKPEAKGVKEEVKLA
Serine/threonine-protein kinase TAO2, sequence (Q9UL54 whole entry): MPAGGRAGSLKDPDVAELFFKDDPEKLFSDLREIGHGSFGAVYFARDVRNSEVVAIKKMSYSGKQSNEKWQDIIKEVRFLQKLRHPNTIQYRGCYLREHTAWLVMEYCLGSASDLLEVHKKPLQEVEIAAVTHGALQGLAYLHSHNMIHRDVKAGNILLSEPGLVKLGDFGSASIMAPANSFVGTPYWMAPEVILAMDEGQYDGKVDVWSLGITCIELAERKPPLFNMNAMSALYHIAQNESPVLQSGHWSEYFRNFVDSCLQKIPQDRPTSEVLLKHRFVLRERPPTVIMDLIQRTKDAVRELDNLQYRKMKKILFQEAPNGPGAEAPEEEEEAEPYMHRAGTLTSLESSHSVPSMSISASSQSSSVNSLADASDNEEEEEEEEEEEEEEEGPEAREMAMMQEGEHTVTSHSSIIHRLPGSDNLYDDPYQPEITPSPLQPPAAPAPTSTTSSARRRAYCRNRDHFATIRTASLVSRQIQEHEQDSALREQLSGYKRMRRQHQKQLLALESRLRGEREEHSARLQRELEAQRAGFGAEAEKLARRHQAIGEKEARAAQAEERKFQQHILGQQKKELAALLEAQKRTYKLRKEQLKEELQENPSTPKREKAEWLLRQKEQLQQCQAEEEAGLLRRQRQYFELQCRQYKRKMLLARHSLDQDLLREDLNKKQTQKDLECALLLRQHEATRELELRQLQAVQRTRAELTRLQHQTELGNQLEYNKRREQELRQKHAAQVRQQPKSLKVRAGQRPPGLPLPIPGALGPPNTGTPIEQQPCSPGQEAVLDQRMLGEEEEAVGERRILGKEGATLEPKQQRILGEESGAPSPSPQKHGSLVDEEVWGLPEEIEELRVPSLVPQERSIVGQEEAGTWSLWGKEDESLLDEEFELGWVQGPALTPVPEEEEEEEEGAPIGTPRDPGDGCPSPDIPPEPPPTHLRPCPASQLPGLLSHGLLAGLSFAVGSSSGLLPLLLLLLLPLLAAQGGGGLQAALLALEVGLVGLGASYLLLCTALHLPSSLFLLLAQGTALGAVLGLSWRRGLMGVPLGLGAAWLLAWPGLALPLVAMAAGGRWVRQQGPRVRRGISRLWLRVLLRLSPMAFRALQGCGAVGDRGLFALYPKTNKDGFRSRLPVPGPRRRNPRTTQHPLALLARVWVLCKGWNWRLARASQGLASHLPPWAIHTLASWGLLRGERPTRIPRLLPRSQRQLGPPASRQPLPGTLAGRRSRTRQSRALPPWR

IC50 [16]: 0.084 µM
IC50 (Histone deacetylase 1 [18]): 0.0022 µM
inhibition (Histone deacetylase 1 [26]): Active
solubility at 24 h [29]: 0.35 µg/mL (≈ 0.653 µM)
MRT inf [30]: 14.1 h
AUC(0-inf) [31]: 2130 ng·h/mL
MRT inf [32]: 13.8 h
Vdss(app) (Rattus norvegicus): 119.94 L/kg
Compound: CN(C)C(=O)c1cc2cnc(Nc3ccc(NC(=O)CCCCCCC(=O)NO)cc3)nc2n1C1CCCC1
Activity (A549 [1]): 2.41%
Activity (A549 [2]): 6.67%
Activity (A549 [3]): 1.93%
Activity (A549 [4]): 6.38%
Activity (NCI-H460 [5]): 88.9%
Activity (NCI-H460 [6]): 1.25%
Activity (NCI-H460 [7]): 5.58%
Activity (T47D [8]): 43.2%
Activity (MDA-MB-231 [9]): 1.21%
Activity (Hep 3B2 [10]): Active
Activity (NCI-H460 [11]): Active
Activity (T47D [12]): Active
Activity (T47D [13]): Active
Activity (MDA-MB-231 [14]): Active
Activity (HepG2 [15]): Active
IC50 (NCI-H460 [17]): 3.78 µM
Activity (HepG2 [19]): 2.6%
Activity (HepG2 [20]): 7.31%
Activity (Hep 3B2 [21]): 3.02%
Activity (Hep 3B2 [22]): 3.82%
Activity (A549 [23]): Dose-dependent effect
Activity (HepG2 [24]): Dose-dependent effect
Activity (MDA-MB-231 [25]): Dose-dependent effect
Activity (A549 [27]): Active
Activity (HepG2 [28]): Active
Activity (Mus musculus): Non-Toxic
inhibition in vivo at 90 mg/kg (4T1): 78.4%
